Measurements published in ChEMBL document CHEMBL3774334, “New cytotoxic neo-clerodane diterpenoids from Scutellaria strigillosa” (Bioorg Med Chem Lett, 2016).

What was measured:
Type in all cases: functional, cell-based
[1] = system: MCF7; experiment: Cytotoxicity against human MCF7 cells assessed as growth inhibition after 72 hrs by MTT assay; settings: MCF7, 72 h
Outline: (§1)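 MTT read-out of cell growth, method as in an earlier report. IC50 is the concentration giving 50% inhibition of cell growth. Etoposide and cisplatin were run as positive controls.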

[2] = system: P388; experiment: Cytotoxicity against mouse P388 cells assessed as growth inhibition after 72 hrs by MTT assay; settings: P388, 72 h; outline: as §1
[3] = system: HT-29; experiment: Cytotoxicity against human HT-29 cells assessed as growth inhibition after 72 hrs by MTT assay; settings: HT-29, 72 h; outline: as §1
[4] = Cytotoxicity against human HONE1 cells assessed as growth inhibition after 72 hrs by MTT assay; settings: HONE1, 72 h; outline: as §1

`CC1=CCC[C@H]2[C@@]1(C)[C@@H](OC(=O)c1ccccc1)[C@H](OC(=O)C(O)C(C)C)[C@](C)(O)[C@]2(C)/C=C/C1=CC(=O)OC1` (stereo partly specified) gave an IC50 [1] of 7.7 µM, an IC50 [2] of 7.1 µM and an IC50 [3] of 6.4 µM. It also gave an IC50 [4] of 3.9 µM.

In the case of `CC(=O)O[C@H]1[C@H](OC(C)=O)[C@]2(C)O[C@]3(COC(=O)C3)C[C@H](OC(=O)c3ccccc3)[C@]2(C)[C@H]2CCC=C(C)[C@]12C`, the IC50 [1] is reported as 6 µM, the IC50 [2] is reported as 5.2 µM and the IC50 [3] is reported as 4.1 µM. The IC50 [4] was 4.2 µM.

Compound `CC1=CCC[C@H]2[C@@]1(C)[C@@H](OC(=O)c1cccnc1)[C@H](OC(=O)c1ccccc1)[C@]1(C)O[C@]3(COC(=O)C3)C[C@H](OC(=O)c3cccnc3)[C@]21C` has an IC50 [1] of 5.7 µM, an IC50 [2] of 5.8 µM and an IC50 [3] of 4.7 µM. It also gave an IC50 [4] of 3.5 µM.

Compound `COc1cc([C@@H]2c3cc4c(cc3[C@@H](O[C@@H]3O[C@@H]5CO[C@@H](C)O[C@H]5[C@H](O)[C@H]3O)[C@H]3COC(=O)[C@H]23)OCO4)cc(OC)c1O` [ETOPOSIDE] has an IC50 [1] of 2.2 µM, an IC50 [2] of 1.3 µM and an IC50 [3] of 2 µM. For the same compound, the IC50 [4] was 1.2 µM.
